Rows were chosen to be rich in hits. Some 1% of all compounds tested hit in one or more screens of this group.
RAD54 inh – inhibitors of human RAD54 branch migration, primary screen, biochemical, fluorescence, single point; RAD54 Holliday junction branch migration, FAM/BHQ fluorescence; 0.14% of 360,000 active; inhibition, % at 10.4 µM;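 active = mean normalized replicate activity at least 40 and at least half of replicates scoring 40 or more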;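 also: 0% = median of neutral control wells and 100% = median of positive control wells; inhibitors cause a drop in the FAM fluorescence signal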
ERp5 block – inhibitors of ERp5-driven insulin aggregation, primary screen, biochemical, turbidity, absorbance 650 nm, single point; Protein disulfide-isomerase A6 (Homo sapiens), Q15084; 90 min; inhibition, % at 9.99 µM; AID 651711, 2012; 0.05% of 350,000 active;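 active = mean replicate inhibition above about 25%, with every replicate also reaching it, limit read from the data, passing the limit was not always enough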
PDI inh – inhibitors of human PDI, primary screen, biochemical, turbidity, single point, plate reader. inhibition, % at 10 µM. PDI insulin aggregation turbidity, A650, 90 min. AID 588391, 2011. 0.052% of 350,000 active. Protein disulfide-isomerase (Homo sapiens), P07237;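 active = mean inhibition across replicates of 30% or more, whatever share of single replicates reach that level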
CAL PDZ FP-1 – CAL PDZ peptide-binding inhibitors, primary screen, biochemical, fluorescence polarization, Cer-tagged CAL PDZ, HTS | Golgi-associated PDZ and coiled-coil motif-containing protein (Homo sapiens), Q9HD26 | inhibition, % at 20 µM | 0.02% of 330,000 active | purified CAL PDZ, TMR-peptide fluorescence polarization, 1 h | AID 504414, 2011;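 active = highest replicate inhibition of at least 40%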;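 also: plate controls were DMSO neutral control wells for no effect and unlabeled competitor peptide control wells for full effect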
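material = purified tagged CAL PDZ domain construct (CerCALP) | compound dosing = 20 µM, one dose | times = 1 h at RT | measured by = fluorescence polarization from S- and P-plane intensities, G-factor corrected | read-out = inhibition from polarization loss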
RAD52 inh – RAD52 DNA annealing inhibitors, primary screen, biochemical, FRET, single point, set 2. 0.46% of 360,000 active. recombinant RAD52 DNA annealing, FRET fluorescence. inhibition, % at 18.7 µM. AID 651710, 2012;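 active = every replicate showing at least 50% inhibition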
CAL PDZ FP-2 – untagged CAL PDZ binding inhibitors, primary screen, biochemical, fluorescence polarization, HTS | Golgi-associated PDZ and coiled-coil motif-containing protein (Homo sapiens), Q9HD26 | purified CAL PDZ, TMR-peptide fluorescence polarization, 1 h | inhibition, % at 24.9 µM | 0.92% of 300,000 active;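 active = mean inhibition of at least 30% with at least half of replicates also reaching 30%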;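 also: 0% = DMSO neutral control and 100% = excess unlabeled competitor peptide PRC23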
The depositor's hits bear a star; . = not tested or not shown; ! = a repeat was not active.

SMILES	RAD54 inh	ERp5 block	PDI inh	CAL PDZ FP-1	RAD52 inh	CAL PDZ FP-2
CN(/N=C/c1ccc(O)cc1O)c1ncc(C(F)(F)F)cc1Cl	.	4.7	-6.5	0.5	0.0	-1.6
O=C(Nc1cnccn1)Nc1ccccc1F	1.7	4.1	-8.1	-1.0	-18.8	51.7*
CCCC(=O)Nc1ccc2c(c1)C(=O)N(C)C[C@@H](OC)[C@H](C)CN(C(=O)c1ccncc1)[C@H](C)CO2	-0.5	-2.4	.	.	-11.7	.
S=C(N/N=C/c1ccc2ncccc2c1)Nc1ccccc1	.	0.7	-3.0	-2.6	4.3	32.9*
O=C(CCl)N1c2ccccc2CCc2ccccc21	-1.2	-1.1	-1.5	-15.6	-5.0	45.5*
CO[C@H]1CN(C)C(=O)c2cc(NC(C)=O)ccc2OC[C@@H](C)N(Cc2ccccc2F)C[C@H]1C	-9.9	-3.4	.	.	0.3	.
O=C(Nc1ccccc1F)N1CC(=O)N2[C@H](C1)[C@@H](c1ccc(C#CC3CCCC3)cc1)[C@@H]2CO	.	1.1	.	.	1.0	.
O=C(Nc1ccccc1F)N1C[C@H]2[C@@H](c3ccccc31)[C@@H](CO)N2C(=O)c1ccccn1	-1.5	-0.3	.	.	12.1	.
C[C@@H]1CCCCO[C@H](CN(C)C(=O)Nc2cccc3ccccc23)[C@H](C)CN([C@H](C)CO)C(=O)c2cc(NS(C)(=O)=O)ccc2O1	-2.5	-1.1	.	.	7.9	.
C[C@@H]1CN([C@H](C)CO)C(=O)c2cccc(NS(=O)(=O)c3ccccc3)c2O[C@@H]1CN(C)S(=O)(=O)c1cccs1	.	8.0	.	.	4.0	.
Cc1ccc(C)c(N(C(=O)Cn2nnc(-c3cccs3)n2)C(C(=O)NC2CCCC2)c2ccncc2)c1 (centres undefined)	16.5	.	-0.3	0.2	.	0.0
CC=Cc1ccc2n(c1=O)C[C@H]1[C@H](CO)[C@@H](C(=O)NCc3ccccn3)[C@@H]2N1CCC (mixture of isomers)	8.1	-0.5	.	.	96.3*	.
COc1ccc(-c2csc(N3C(=O)CNC3=S)n2)cc1	.	.	-3.6	-0.5	.	66.6*
COC(=O)c1cc(S(=O)(=O)N2CCOCC2)c(Cl)cc1N1CCOCC1	7.0	.	-2.9	1.6	.	-3.9
C[C@H]1CN([C@@H](C)CO)C(=O)c2cc(NC(=O)CCCN(C)C)ccc2O[C@H]1CN(C)S(=O)(=O)c1ccc(F)cc1	1.0	-0.9	.	.	-5.1	.
CC1(C)Cc2c(sc3nnn(CC(=O)Nc4ccccc4)c(=O)c23)CO1	-16.0	-11.6	6.7	-0.6	-29.2	0.8
C(=C\c1ccc(C2[C@@H]3CN(Cc4cccnc4)C[C@H]2N3)cc1)/c1ccccc1 (some centres undefined)	.	8.0	.	.	70.4*!	.
CN(C)CCN(C(=O)c1cccs1)c1nc2cc3c(cc2s1)OCCO3	31.0	-0.5	13.1	-0.3	28.2	41.0*
CC(C)(C)OC(=O)n1cc(C(=O)c2ccccc2O)cn1	10.4	4.5	-4.0	-0.7	-7.4	70.3*
CCOC(=O)c1c(C)[nH]c(C)c1S(=O)(=O)N(C)CC(=O)Nc1cccc(F)c1	5.4	5.5	-7.1	-0.8	-4.3	34.1*
C[C@@H]1CN([C@H](C)CO)C(=O)c2cc(NC(=O)Cn3cnnn3)ccc2O[C@@H]1CN(C)S(=O)(=O)c1ccccc1	.	6.3	.	.	-13.3	.
COc1ccc2c3c([nH]c2c1)[C@@H](CO)N(Cc1nccs1)CC31CCN(Cc2cccnc2)CC1	.	1.6	.	.	60.4*	.
CC(=O)N1CCN(C(=S)c2ccc(Cl)cc2)CC1	.	.	-5.3	-0.2	.	42.8*

Screening results (PubChem BioAssay)
